Experimental data from PMC3076219 (European journal of immunology, 2009).
“Also recorded” adds a separate entry of the source.

How the values were obtained:
neutrophils [1] = assay: Calcium mobilization of neutrophils; format: cell-based, human
neutrophils [2] = assay: Neutrophil migration, 24-well Transwell; format: cell-based, human; conditions: Fig. 6H
In short: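 CFSE-labelled human neutrophils (5 µM, 5 min RT) at 5×10^6/mL in phenol-red-free RPMI 1640 with 1% FBS went in the Transwell upper chamber (3-µm pores). The lower chamber held test peptide (1 or 5 µM) or medium. Some cells were first preincubated 20 min with 10 µM CXCR2 antagonist. After 1 h at 37 °C, migrated cells were read at 495 nm against a standard curve. Quadruplicate; unpaired t-test.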

monocytes [3] = assay: Migration of monocytes, 24-well Transwell; format: cell-based, human; conditions: LL-37 5 µM, Fig. 7F
In short: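 CFSE-labelled monocytes or THP-1 cells (5 µM, 5 min RT) at 2×10^6/mL in phenol-red-free RPMI 1640 with 1% FBS went in the Transwell upper chamber (3-µm pores). Stimuli in the lower chamber included CXCL1 50 nM, WKYMVm 5 µM and ATP/BzATP 50 µM. Cells were used with or without 20 min preincubation with 10 µM CXCR2 antagonist. Incubation at 37 °C lasted 90 min for monocytes and 2 h for THP-1. Lower-well cells were read at 495 nm against a standard curve, in quadruplicate.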

neutrophils [4] = conditions: ref [27]; cited from earlier work
neutrophils [5] = conditions: cited from earlier work
CXCR2 [6] = conditions: indirect, inside-out signaling; ref [16]; cited from earlier work
CXCR1 [7] = conditions: indirect, inside-out signaling; ref [16]; cited from earlier work
CXCR2 [8] = assay: CXCR2 surface expression on neutrophils, flow cytometry; format: cell-based, human; conditions: WKYMVm 1 µM, 10 µM, 100 µM; 3h; Fig. 2B
CXCR1 [9] = assay: CXCR1 surface expression on neutrophils, flow cytometry; format: cell-based, human; conditions: WKYMVm 1 µM, 10 µM, 100 µM; 3h; Fig. 2B
In short: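 Human blood neutrophils were isolated by dextran sedimentation and Ficoll (>95% CD16+) and held at 5×10^6/mL in RPMI 1640 with 1% FBS. They were treated 3h with a dose series (test peptide 1–10 µM; chemokines 1, 5, 10, 50 nM) or with 5 µM for 0.5–3h. Cells were blocked in 10% human serum and stained with anti-CXCR1-APC/anti-CXCR2-FITC or anti-P2X7-FITC, plus anti-CD16. Read-out was flow cytometry GMFI.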

CXCR2 [10] = assay: CXCR2 surface expression on monocytes; format: cell-based, human; conditions: Supporting information Fig. 2
FPR2 = FPR2 surface expression on monocytes; format: cell-based, human; conditions: Supporting information Fig. 2
neutrophils [11] = assay: Cross-desensitization of calcium mobilization of neutrophils; format: cell-based, human; conditions: WKYMVm first
THP-1 cells = assay: Calcium mobilization in THP-1 cells; format: cell-based; conditions: Fig. 7C
In short: (§1)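 Peripheral blood monocytes (kit-isolated from PBMC, CD14-checked) or THP-1 cells at 10^7/mL were loaded with 5 µM Indo-1-AM for 7 min at 37 °C, then held 10 min at RT and washed in cold PBS. Cells were run at 2×10^6/mL in KRP (PBS, 1.5 mM CaCl2, 1.5 mM MgSO4). After baseline they got a first stimulus, then a second. Flow cytometry used 351 nm excitation and the 405:485 nm ratio, gating live cells. Three independent experiments.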

monocytes [12] = assay: Calcium mobilization in monocytes; format: cell-based, human; conditions: ATP or WKYMVm first, then LL-37; Fig. 7D
In short: as §1

neutrophils [13] = conditions: ref [66]; cited from earlier work

Compound: O=C(Nc1ccc([N+](=O)[O-])cc1O)Nc1ccccc1Br [SB225002]
- reduction of [Ca2+]i for LL-37 (neutrophils [1]; SB225002 10 µM, then 180 s later LL-37 5 µM, Fig. 6A): > 90%
- inhibition of calcium mobilization for ATP (neutrophils [1]; SB225002 10 µM, ATP 5 µM, Fig. 6F): not for fMLF (Fig. 6E), ATP
- inhibition of calcium mobilization for CXCL1 (neutrophils [1]; SB225002 10 µM, CXCL1 10 nM, Fig. 6C): complete inhibition
- inhibition of calcium mobilization for CXCL7 (neutrophils [1]; SB225002 10 µM, CXCL7 10 nM, Fig. 6B): complete inhibition
- inhibition of CXCL8 stimulation ([Ca2+]i) (neutrophils [1]; SB225002 10 µM, CXCL8 10 nM, Fig. 6D): about 50%
- inhibition of calcium mobilization for WKYMVm (neutrophils [1]; SB225002 10 µM, WKYMVm 5 µM, Fig. 6G): not for fMLF (Fig. 6E), ATP (Fig. 6F) or WKYMVm
- inhibition of calcium mobilization for fMLF (neutrophils [1]; SB225002 10 µM, fMLF 100 nM, Fig. 6E): not for fMLF
- migration of SB225002 treated controls (neutrophils [2]; SB225002 10 µM without LL-37): did not interfere with cell migration
- inhibition of LL-37-induced neutrophil migration (neutrophils [2]; SB225002 10 µM, 20 min pretreatment, LL-37 5 µM, p<0.05): completely inhibited; also recorded: completely block
- inhibition of LL-37-stimulated monocyte migration (monocytes [3]; SB225002 10 µM, 20 min preincubation): blocked
- inhibition of [Ca2+]i of neutrophils treated with CXCL1 or CXCL8 (neutrophils [4]): dose dependent inhibition
- inhibition of neutrophil migration with CXCL1 or CXCL8 (neutrophils [5]; SB225002, ref [27]): dose dependent inhibition
- inhibition of CXCL1 and CXCL7 stimulated neutrophil migration (neutrophils [5]; ref [27]): completely inhibited
- inhibition of CXCL8 stimulated neutrophil migration (neutrophils [5]; ref [27]): partially inhibited

Compound: TNFα
- CXCR2 down-regulation (CXCR2 [6]): cause down-regulation of CXCR2 and CXCR1
- CXCR1 down-regulation (CXCR1 [7]): cause down-regulation of CXCR2 and CXCR1

Compound: WKYMVm [reference compound]
- CXCR2 surface expression (CXCR2 [8]): caused down-regulation of both CXCR2 and CXCR1 expression with similar kinetics
- CXCR1 surface expression (CXCR1 [9]): caused down-regulation of both CXCR2 and CXCR1 expression with similar kinetics
- CXCR2 down-regulation on monocytes (CXCR2 [10]): down regulated FPR2 and CXCR2
- FPR2 down-regulation on monocytes (FPR2): down regulated FPR2 and CXCR2
- calcium flux response in the absence of extracellular Ca2+ (neutrophils [1]; PBS without calcium and magnesium, LL-37 5 µM, WKYMVm 5 µM, ATP 5 µM, Fig. 3C): capable of generating a calcium flux response
- cross-desensitization of CXCL1 response by WKYMVm (neutrophils [11]; then CXCL1, Supporting information Fig. 3E-F): this was the case for CXCL1
- cross-desensitization of LL-37 response by WKYMVm (neutrophils [11]; then LL-37, Supporting information Fig. 3C-D): able to block LL-37 stimulated calcium mobilization
- calcium signal in THP-1 cells (THP-1 cells): but not WKYMVm gives a robust calcium signal
- block of LL-37 induced signal by WKYMVm pretreatment (THP-1 cells; WKYMVm first, then LL-37, THP-1): does not block the LL-37 induced signal
- cross-block of LL-37 stimulated calcium mobilization in monocytes (monocytes [12]): neither ATP nor WKYMVm cross-block LL-37 stimulated calcium mobilization
- stimulation of migration of monocytes (monocytes [3]; CXCL1 50 nM, WKYMVm 5 µM, ATP 50 µM, BzATP 50 µM, 90 min, 37°C): only LL-37 stimulated migration of monocytes

Compound: pertussis toxin [PTX]
- block of CXCL8, fMLF, LTB4, CXCL6, and MNCF stimulated neutrophil migration (neutrophils [5]; ref [33], [63], [65]): able to block
- block of FPR- and CXCR-induced oxidase activity of neutrophils (neutrophils [13]): able to block
